Test results published in ChEMBL document CHEMBL3259729, “Optimizing the Physicochemical Properties of Raf/MEK Inhibitors by Nitrogen Scanning” (ACS Med Chem Lett, 2014).
≈ marks a conversion by molar mass, not a printed value.

Assays:
HCT-116 = assay: Inhibition of human HCT116 cell growth after 96 hrs by counting kit-8 analysis; assay type: functional, cell-based; details: HCT-116, 96 h
[1] = biological target: RAF proto-oncogene serine/threonine-protein kinase (Homo sapiens, UniProt P04049); assay: Inhibition of truncated active C-Raf (unknown origin) assessed as MEK1 phosphorylation using inactive MEK1 K97R as substrate after 45 mins
[2] = biological target: Dual specificity mitogen-activated protein kinase kinase 1 (Homo sapiens, UniProt Q02750, S218E/S222E); assay: Inhibition of constitutively active MEK1 S218E,S222E mutant (unknown origin) assessed as MAP kinase 2/Erk2-mediated FAM-Erktide phosphorylation using MAP kinase 2/Erk2 as substrate preincubated for 30 mins by IMAP fluorescence polarization assay
HT-29 = assay: Inhibition of human HT-29 cell growth; assay type: functional, cell-based
[3] = Solubility of the compound in fasted state simulated intestinal fluid by LYSA method; assay type: ADME; details: fasted state simulated intestinal fluid (FaSSIF)
[4] = Intrinsic clearance in human liver microsomes at 5 uM by LC/MS/MS analysis; assay type: ADME; details: read-out: CLH
[5] = Membrane permeability of the compound at pH 6.5 by PAMPA PSR4p assay; assay type: physicochemical; details: read-out: permeability
[6] = AUC in BALB-nu/nu mouse at 100 mg/kg, po measured after 24 hrs by LC-MS/MS analysis; assay type: ADME, organism-based; design: time < 24 hr, dose 100 mg/kg, route oral; details: plasma
How it was run: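 Mice dosed orally at 100 mg/kg as a solution in 5% DMSO, 5% Cremophor EL, 15% PEG400, 15% 2-hydroxypropyl-β-cyclodextrin and 60% water.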

Cytochrome P450 2C9 [7] = biological target: T1, Cytochrome P450 2C9 (Homo sapiens, UniProt P11712); assay: Inhibition of CYP2C9 in human liver microsomes using diclofenac as substrate measured after 30 mins preincubation by LC-MS/MS analysis in absence of NADPH; assay type: ADME
How it was run: (§1)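 The IC50 is determined after a 30 min preincubation without NADPH.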

Cytochrome P450 2C9 [8] = biological target: T1, Cytochrome P450 2C9; assay: Inhibition of CYP2C9 in human liver microsomes using diclofenac as substrate measured after 30 mins preincubation by LC-MS/MS analysis in presence of NADPH; assay type: ADME
How it was run: (§2)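 The IC50 is determined after a 30 min preincubation with NADPH.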

Cytochrome P450 3A4 [9] = biological target: T2, Cytochrome P450 3A4 (Homo sapiens, UniProt P08684); assay: Inhibition of CYP3A4 in human liver microsomes using midazolam as substrate measured after 30 mins preincubation by LC-MS/MS analysis in absence of NADPH; assay type: ADME; how it was run: as §1
Cytochrome P450 3A4 [10] = biological target: T2, Cytochrome P450 3A4; assay: Inhibition of CYP3A4 in human liver microsomes using midazolam as substrate measured after 30 mins preincubation by LC-MS/MS analysis in presence of NADPH; assay type: ADME; how it was run: as §2
[11] = Bioavailability in BALB-nu/nu mouse at 2.5 mg/kg, iv and 5 mg/kg, po by LC-MS/MS analysis; assay type: ADME, organism-based; details: in vivo
[12] = Clearance in BALB-nu/nu mouse at 2.5 mg/kg, iv and 5 mg/kg, po by LC-MS/MS analysis; assay type: ADME, organism-based; details: in vivo
[13] = Bioavailability in Crlj:CD rat at 2.5 mg/kg, iv and 5 mg/kg, po by LC-MS/MS analysis; assay type: ADME, organism-based; details: in vivo
[14] = Clearance in Crlj:CD rat at 2.5 mg/kg, iv and 5 mg/kg, po by LC-MS/MS analysis; assay type: ADME, organism-based; details: in vivo
[15] = Bioavailability in cynomolgus monkey at 2.5 mg/kg, iv and 5 mg/kg, po by LC-MS/MS analysis; assay type: ADME, organism-based, Macaca fascicularis; details: in vivo
[16] = Clearance in cynomolgus monkey at 2.5 mg/kg, iv and 5 mg/kg, po by LC-MS/MS analysis; assay type: ADME, organism-based, Macaca fascicularis; details: in vivo
C32 [17] = assay: Antitumor activity against human C32 cells xenografted in po dosed BALB-nu/nu mouse assessed as tumor growth inhibition administered qd for 11 days; assay type: functional; details: for ED50: Mus musculus, C32, po, 264 h
How it was run: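 C32 cells implanted subcutaneously in the right flank of BALB-nu/nu mice, with tumors established before treatment. Compound given orally once daily for 11 days (day 0 to day 10). Tumor size measured twice per week. Values are mean SD, n = 4.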

Mus musculus [18] = assay: Toxicity in po dosed BALB-nu/nu mouse xenografted with human C32 cells assessed as body weight administered qd for 11 days; assay type: organism-based; details: in vivo, 264 h
Mus musculus [19] = assay: Toxicity in po dosed BALB-nu/nu mouse xenografted with human C32 cells assessed as adverse clinical signs administered qd for 11 days; assay type: organism-based; details: in vivo, 264 h
[20] = Saturated solubility of the compound in fasted state simulated intestinal fluid after 24 hrs by shaking flask method; assay type: ADME; details: fasted state simulated intestinal fluid (FaSSIF)
How it was run: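 Free crystalline form equilibrated for 24 h in FaSSIF, and the saturated concentration was reported.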

[21] = Dissociation constant, pKa of the compound at 10 mM by spectroscopic titration analysis; assay type: physicochemical
C32 [22] = assay: Growth inhibition of human C32 cells harboring B-Raf V600E mutant
[23] = Supersaturated solubility of the compound in fasted state simulated intestinal fluid after 4 hrs by miniscale dissolution test; assay type: ADME; details: fasted state simulated intestinal fluid (FaSSIF)

T2 sequence (P08684 whole entry): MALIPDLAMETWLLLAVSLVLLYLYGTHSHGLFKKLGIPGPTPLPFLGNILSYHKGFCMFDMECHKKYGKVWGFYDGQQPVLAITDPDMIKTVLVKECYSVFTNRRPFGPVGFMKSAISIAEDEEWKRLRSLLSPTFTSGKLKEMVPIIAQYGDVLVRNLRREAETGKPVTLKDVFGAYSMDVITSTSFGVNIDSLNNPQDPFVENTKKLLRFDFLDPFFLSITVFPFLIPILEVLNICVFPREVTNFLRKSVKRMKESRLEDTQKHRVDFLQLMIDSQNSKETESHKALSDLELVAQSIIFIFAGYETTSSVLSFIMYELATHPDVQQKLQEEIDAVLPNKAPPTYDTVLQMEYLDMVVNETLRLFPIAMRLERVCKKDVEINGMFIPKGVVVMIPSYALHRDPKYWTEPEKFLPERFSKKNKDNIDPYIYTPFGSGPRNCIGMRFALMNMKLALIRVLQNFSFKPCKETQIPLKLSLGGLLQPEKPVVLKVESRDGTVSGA
T1 sequence (P11712 whole entry): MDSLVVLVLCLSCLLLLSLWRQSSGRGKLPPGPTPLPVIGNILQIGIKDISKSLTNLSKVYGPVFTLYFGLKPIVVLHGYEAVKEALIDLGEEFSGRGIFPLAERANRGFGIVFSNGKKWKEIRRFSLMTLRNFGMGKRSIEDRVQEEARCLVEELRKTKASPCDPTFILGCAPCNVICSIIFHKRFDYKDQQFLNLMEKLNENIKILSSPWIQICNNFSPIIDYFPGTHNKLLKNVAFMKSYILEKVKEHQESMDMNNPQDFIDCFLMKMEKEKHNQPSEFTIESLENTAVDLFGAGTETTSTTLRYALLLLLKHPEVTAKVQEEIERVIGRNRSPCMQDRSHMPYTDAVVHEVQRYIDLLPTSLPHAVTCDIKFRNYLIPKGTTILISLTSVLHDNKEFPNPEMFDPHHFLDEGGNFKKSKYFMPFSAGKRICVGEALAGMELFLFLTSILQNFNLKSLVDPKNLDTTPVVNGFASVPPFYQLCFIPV
RAF proto-oncogene serine/threonine-protein kinase, sequence (P04049 whole entry, the tested form may be a part): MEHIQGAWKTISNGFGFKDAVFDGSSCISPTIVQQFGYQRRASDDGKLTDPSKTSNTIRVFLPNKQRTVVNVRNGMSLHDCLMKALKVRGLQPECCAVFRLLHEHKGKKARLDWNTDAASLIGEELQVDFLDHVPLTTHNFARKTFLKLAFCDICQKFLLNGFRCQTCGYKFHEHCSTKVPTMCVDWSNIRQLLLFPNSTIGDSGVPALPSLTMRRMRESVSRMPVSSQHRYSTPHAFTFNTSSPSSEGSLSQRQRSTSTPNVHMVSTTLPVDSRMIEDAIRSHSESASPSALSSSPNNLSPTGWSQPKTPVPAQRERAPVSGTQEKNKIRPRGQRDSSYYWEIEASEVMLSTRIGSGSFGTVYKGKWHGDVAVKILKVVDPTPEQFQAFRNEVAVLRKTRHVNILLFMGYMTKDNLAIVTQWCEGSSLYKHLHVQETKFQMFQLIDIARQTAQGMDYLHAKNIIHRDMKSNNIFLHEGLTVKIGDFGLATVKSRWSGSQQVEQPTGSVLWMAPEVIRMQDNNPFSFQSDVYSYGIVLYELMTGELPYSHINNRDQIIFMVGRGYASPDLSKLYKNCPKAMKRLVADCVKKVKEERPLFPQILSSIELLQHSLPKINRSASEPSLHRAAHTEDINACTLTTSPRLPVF
Dual specificity mitogen-activated protein kinase kinase 1, sequence (Q02750 whole entry S218E/S222E): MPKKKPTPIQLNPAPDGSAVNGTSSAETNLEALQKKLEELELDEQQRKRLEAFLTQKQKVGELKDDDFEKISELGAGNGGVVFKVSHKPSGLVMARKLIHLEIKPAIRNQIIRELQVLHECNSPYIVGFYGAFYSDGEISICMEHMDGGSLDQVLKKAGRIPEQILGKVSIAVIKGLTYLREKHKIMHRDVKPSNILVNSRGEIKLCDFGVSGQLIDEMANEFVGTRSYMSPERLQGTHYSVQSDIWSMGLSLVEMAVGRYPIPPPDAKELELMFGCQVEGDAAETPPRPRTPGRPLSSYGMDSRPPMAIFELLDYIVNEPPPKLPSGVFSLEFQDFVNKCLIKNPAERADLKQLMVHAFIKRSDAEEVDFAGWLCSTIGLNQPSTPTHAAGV

| SMILES | IC50 (HCT-116) | IC50 [1] | IC50 [2] | IC50 (HT-29) | solubility [3] | microsomal CLint at 5 µM [4] | AUC at 24 h [6] | further results |
| --- | --- | --- | --- | --- | --- | --- | --- | --- |
| CNS(=O)(=O)Nc1cc(Cc2c(C)c3ccc(OC(=O)N(C)C)cc3oc2=O)ccn1 | 32 nM | 32 nM | 99 nM | 25 nM | 55 µg/mL (≈ 123 µM) | 6 µL/min/mg | 134 µM·h | Papp [5]: 7 ×10⁻⁶ cm/s; IC50 (Cytochrome P450 2C9 [7]): > 100000 nM; IC50 (Cytochrome P450 2C9 [8]): > 100000 nM; IC50 (Cytochrome P450 3A4 [9]): > 100000 nM; IC50 (Cytochrome P450 3A4 [10]): > 100000 nM |
| CNS(=O)(=O)Nc1nccc(Cc2c(C)c3ccc(Oc4ccccn4)cc3oc2=O)c1F | 45 nM | 81 nM | 190 nM |  |  |  |  |  |
| CNS(=O)(=O)Nc1cccc(Cc2c(C)c3ccc(Oc4ncccn4)cc3oc2=O)c1F |  |  | 97 nM |  |  | 6.7 µL/min/mg | 425 µM·h | IC50 (Cytochrome P450 2C9 [7]): 19000 nM; IC50 (Cytochrome P450 2C9 [8]): 19000 nM; IC50 (Cytochrome P450 3A4 [9]): 26000 nM; IC50 (Cytochrome P450 3A4 [10]): 11000 nM; bioavailability [11]: 75%; clearance [12]: 6.8 mL/min/kg; bioavailability [13]: 84%; clearance [14]: 6.6 mL/min/kg; bioavailability [15]: 59%; clearance [16]: 0.9 mL/min/kg; TGI (C32 [17]): 96%; ED50 (C32 [17]): 1.44 mg/kg; Activity (Mus musculus [18]): Non-toxic; Activity (Mus musculus [19]): Non-toxic; solubility thermodynamic at 24 h [20]: 5.5 µg/mL (≈ 11.7 µM); pKa at 10000 µM [21]: 8.86; IC50 (C32 [22]): 57 nM |
| CNS(=O)(=O)Nc1nccc(Cc2c(C)c3ccc(Oc4ccccc4)cc3oc2=O)c1F | 110 nM | 21 nM | 76 nM |  |  |  |  |  |
| CNS(=O)(=O)Nc1nccc(Cc2c(C)c3ccc(Oc4ncccn4)cc3oc2=O)c1F [AVUTOMETINIB] | 40 nM | 56 nM |  |  | 159 µg/mL (≈ 337 µM) | 0.5 µL/min/mg | 2830 µM·h | IC50 (Cytochrome P450 2C9 [7]): 12000 nM; IC50 (Cytochrome P450 2C9 [8]): 60000 nM; IC50 (Cytochrome P450 3A4 [9]): > 100000 nM; IC50 (Cytochrome P450 3A4 [10]): > 100000 nM; bioavailability [11]: 93%; clearance [12]: 1.1 mL/min/kg; bioavailability [13]: 66%; clearance [14]: 0.7 mL/min/kg; bioavailability [15]: 82%; clearance [16]: 0.1 mL/min/kg; TGI (C32 [17]): 118%; ED50 (C32 [17]): 0.09 mg/kg; Activity (Mus musculus [18]): Non-toxic; Activity (Mus musculus [19]): Non-toxic; solubility thermodynamic at 24 h [20]: 2.7 µg/mL (≈ 5.73 µM); pKa at 10000 µM [21]: 7.02; IC50 (C32 [22]): 47 nM |
| CNS(=O)(=O)Nc1cccc(Cc2c(C)c3cc(C)c(OC(=O)N(C)C)cc3oc2=O)c1 |  |  | 29 nM | 8 nM |  | 17 µL/min/mg | 18 µM·h | Papp [5]: 4 ×10⁻⁶ cm/s |
| CNS(=O)(=O)Nc1nccc(Cc2c(C)c3ccc(Oc4cnccn4)cc3oc2=O)c1F | 900 nM | 56 nM | 650 nM |  |  |  |  |  |
| CNS(=O)(=O)Nc1cccc(Nc2c(C)c3ccc(Oc4ncccn4)cc3oc2=O)c1 | > 10000 nM | > 50000 nM | > 50000 nM |  |  |  |  |  |
| CNS(=O)(=O)Nc1ccnc(Cc2c(C)c3cc(C)c(OC(=O)N(C)C)cc3oc2=O)c1 | > 10000 nM | 27000 nM | 37000 nM | 5700 nM | 425 µg/mL (≈ 923 µM) |  |  |  |
| CNS(=O)(=O)[N-]c1nccc(Cc2c(C)c3ccc(Oc4ncccn4)cc3oc2=O)c1F.[K+] [AVUTOMETINIB POTASSIUM] |  |  |  |  |  |  |  | solubility at 4 h [23]: 57 µg/mL |
| CNS(=O)(=O)Nc1cccc(Cc2c(C)c3ccc(OC(=O)N(C)C)nc3oc2=O)c1 | 1100 nM | 2500 nM | 440 nM | 600 nM | 43 µg/mL (≈ 96.3 µM) | 3 µL/min/mg |  | Papp [5]: 3 ×10⁻⁶ cm/s |
| CNS(=O)(=O)Nc1cccc(Cc2c(C)c3ccc(OC(=O)N(C)C)cc3oc2=O)n1 | 270 nM | 70 nM | 110 nM | 73 nM | 320 µg/mL (≈ 717 µM) | 7 µL/min/mg | 314 µM·h | Papp [5]: 6 ×10⁻⁶ cm/s |
| CNS(=O)(=O)Nc1cncc(Cc2c(C)c3ccc(OC(=O)N(C)C)cc3oc2=O)c1 | > 10000 nM | > 50000 nM | > 50000 nM | > 10000 nM | 240 µg/mL (≈ 538 µM) |  |  |  |
| CNS(=O)(=O)[N-]c1cccc(Cc2c(C)c3ccc(Oc4ncccn4)cc3oc2=O)c1F.[K+] |  |  |  |  |  |  |  | solubility at 4 h [23]: 12 µg/mL |
| CNS(=O)(=O)Nc1cccc(Cc2c(C)c3ccc(OC(=O)N(C)C)cc3oc2=O)c1 |  |  | 110 nM | 9 nM |  | 20 µL/min/mg |  | IC50 (Cytochrome P450 2C9 [7]): 29000 nM; IC50 (Cytochrome P450 2C9 [8]): 96000 nM; IC50 (Cytochrome P450 3A4 [9]): 13000 nM; IC50 (Cytochrome P450 3A4 [10]): 5600 nM |
| CNS(=O)(=O)[N-]c1cccc(Cc2c(C)c3ccc(OC(=O)N(C)C)cc3oc2=O)c1.[Na+] |  |  |  |  |  |  | 78 µM·h |  |
